Experiments:
[1] = test system: HepG2; assay: Cytotoxicity against human HepG2 cells assessed as inhibition of cell viability incubated for 72 hrs by MTS assay; type: functional, cell-based; conditions: HepG2, 72 h
How it was run: (§1)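 Cells seeded at 0.5 to 100 × 10^3 per well the day before treatment, then exposed for 72 h to 9 serial concentrations (3.16-fold dilutions, top 198 μM), in duplicate. MTS added for a final 4 h at 37 °C and absorbance read. IC50 is the concentration giving 50% loss of viability. MI% is the maximum inhibition over the tested range.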

[2] = test system: SK-MES-1; assay: Cytotoxicity against human SK-MES-1 cells assessed as inhibition of cell viability incubated for 72 hrs by MTS assay; type: functional, cell-based; conditions: SK-MES-1, 72 h; how it was run: as §1
[3] = test system: HT-29; assay: Cytotoxicity against human HT-29 cells assessed as inhibition of cell viability incubated for 72 hrs by MTS assay; type: functional, cell-based; conditions: HT-29, 72 h; how it was run: as §1
[4] = test system: MIA PaCa-2; assay: Cytotoxicity against human MIA PaCa-2 cells assessed as maximum inhibition of cell viability upto 198 uM incubated for 72 hrs by MTS assay relative to control; type: functional; conditions: up to 198 µM
How it was run: (§2)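 Cells seeded at 0.5 to 100 × 10^3 per well the day before drug addition, then exposed to compound for 72 h. MTS added afterwards, with a further 4 h at 37 °C, and absorbance read. Tested in duplicate at 9 serial 3.16-fold dilutions, top concentration 198 μM. MI% is the maximum inhibition of viability across the tested range.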

[5] = test system: MIA PaCa-2; assay: Cytotoxicity against human MIA PaCa-2 cells assessed as inhibition of cell viability incubated for 72 hrs by MTS assay; type: functional, cell-based; conditions: MIA PaCa-2, 72 h; how it was run: as §1
[6] = test system: OVCAR-3; assay: Cytotoxicity against human OVCAR-3 cells assessed as inhibition of cell viability incubated for 72 hrs by MTS assay; type: functional, cell-based; conditions: OVCAR-3, 72 h; how it was run: as §1
[7] = test system: RT112/84; assay: Cytotoxicity against human RT112/84 cells assessed as maximum inhibition of cell viability upto 198 uM incubated for 72 hrs by MTS assay relative to control; type: functional; conditions: up to 198 µM; how it was run: as §2
[8] = test system: COLO 205; assay: Cytotoxicity against human COLO 205 cells assessed as maximum inhibition of cell viability upto 198 uM incubated for 72 hrs by MTS assay relative to control; type: functional; conditions: up to 198 µM; how it was run: as §2
[9] = test system: OVCAR-3; assay: Cytotoxicity against human OVCAR-3 cells assessed as maximum inhibition of cell viability upto 198 uM incubated for 72 hrs by MTS assay relative to control; type: functional; conditions: up to 198 µM; how it was run: as §2
[10] = test system: RPMI-8226; assay: Cytotoxicity against human RPMI-8226 cells assessed as inhibition of cell viability incubated for 72 hrs by MTS assay; type: functional, cell-based; conditions: RPMI-8226, 72 h; how it was run: as §1
[11] = test system: NCI-H1975; assay: Cytotoxicity against human NCI-H1975 cells assessed as inhibition of cell viability incubated for 72 hrs by MTS assay; type: functional, cell-based; conditions: NCI-H1975, 72 h; how it was run: as §1
[12] = test system: HepG2; assay: Cytotoxicity against human HepG2 cells assessed as maximum inhibition of cell viability upto 198 uM incubated for 72 hrs by MTS assay relative to control; type: functional; conditions: up to 198 µM; how it was run: as §2
[13] = test system: NCI-H1975; assay: Cytotoxicity against human NCI-H1975 cells assessed as maximum inhibition of cell viability upto 198 uM incubated for 72 hrs by MTS assay relative to control; type: functional; conditions: up to 198 µM; how it was run: as §2
[14] = test system: COLO 205; assay: Cytotoxicity against human COLO 205 cells assessed as inhibition of cell viability incubated for 72 hrs by MTS assay; type: functional, cell-based; conditions: COLO 205, 72 h; how it was run: as §1
[15] = test system: SK-MES-1; assay: Cytotoxicity against human SK-MES-1 cells assessed as maximum inhibition of cell viability upto 198 uM incubated for 72 hrs by MTS assay relative to control; type: functional; conditions: up to 198 µM; how it was run: as §2
[16] = test system: RPMI-8226; assay: Cytotoxicity against human RPMI-8226 cells assessed as maximum inhibition of cell viability upto 198 uM incubated for 72 hrs by MTS assay relative to control; type: functional; conditions: up to 198 µM; how it was run: as §2
[17] = Prodrug activation assessed as carboxypeptidase Y (unknown origin) mediated (2S)-2-[[[(2R,3S,5R)-[…]-3-hydroxy-tetrahydrofuran-2-yl]methoxy-hydroxy-phosphoryl]amino]propanoic acid formation from intermediate (2S)-2-[[[(2R,3S,5R)-5-(5-fluoro-2,4-dioxo-pyrimidin-1-yl)-3-hydroxy-tetrahydrofuran-2-yl]methoxy-(1-naphthyloxy)phosphinothioyl]amino]propanoic acid at 5 mg measured for 48 hrs by 31P-NMR assay
How it was run: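 Thiophosphoramidate (5 mg, about 0.008 mmol) dissolved in 150 µL acetone-d6, with 300 µL TRIZMA buffer pH 7.6 added. Enzymatic conversion followed by 31P-NMR.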

[18] = test system: HT-29; assay: Cytotoxicity against human HT-29 cells assessed as maximum inhibition of cell viability upto 198 uM incubated for 72 hrs by MTS assay relative to control; type: functional; conditions: up to 198 µM; how it was run: as §2
[19] = test system: RT112/84; assay: Cytotoxicity against human RT112/84 cells assessed as inhibition of cell viability incubated for 72 hrs by MTS assay; type: functional, cell-based; conditions: RT112/84, 72 h; how it was run: as §1
[20] = test system: 5637; assay: Cytotoxicity against human 5637 cells assessed as maximum inhibition of cell viability upto 198 uM incubated for 72 hrs by MTS assay relative to control; type: functional; conditions: up to 198 µM; how it was run: as §2
[21] = test system: 5637; assay: Cytotoxicity against human 5637 cells assessed as inhibition of cell viability incubated for 72 hrs by MTS assay; type: functional, cell-based; conditions: Homo sapiens, 5637, 72 h; how it was run: as §1
[22] = test system: K562; assay: Cytotoxicity against human K562 cells assessed as maximum inhibition of cell viability upto 198 uM incubated for 72 hrs by MTS assay relative to control; type: functional; conditions: up to 198 µM; how it was run: as §2
[23] = Cytotoxicity against human ACHN-luc2 cells assessed as inhibition of cell viability incubated for 72 hrs by MTS assay; type: functional, cell-based; conditions: ACHN-luc2, 72 h; how it was run: as §1
[24] = test system: MCF7; assay: Cytotoxicity against human MCF7 cells assessed as inhibition of cell viability incubated for 72 hrs by MTS assay; type: functional, cell-based; conditions: MCF7, 72 h
[25] = test system: CAKI-2; assay: Cytotoxicity against human CAKI-2 cells assessed as maximum inhibition of cell viability upto 198 uM incubated for 72 hrs by MTS assay relative to control; type: functional; conditions: up to 198 µM; how it was run: as §2
[26] = test system: PC-3; assay: Cytotoxicity against human PC-3 cells assessed as inhibition of cell viability incubated for 72 hrs by MTS assay; type: functional, cell-based; conditions: PC-3, 72 h; how it was run: as §1
[27] = test system: PC-3; assay: Cytotoxicity against human PC-3 cells assessed as maximum inhibition of cell viability upto 198 uM incubated for 72 hrs by MTS assay relative to control; type: functional; conditions: up to 198 µM; how it was run: as §2
[28] = test system: MDA-MB-231; assay: Cytotoxicity against human MDA-MB-231 cells assessed as inhibition of cell viability incubated for 72 hrs by MTS assay; type: functional, cell-based; conditions: MDA-MB-231, 72 h; how it was run: as §1
[29] = test system: HL-60; assay: Cytotoxicity against human HL-60 cells assessed as inhibition of cell viability incubated for 72 hrs by MTS assay; type: functional, cell-based; conditions: HL-60, 72 h; how it was run: as §1
[30] = test system: A498; assay: Cytotoxicity against human A498 cells assessed as inhibition of cell viability incubated for 72 hrs by MTS assay; type: functional, cell-based; conditions: A498, 72 h; how it was run: as §1
[31] = test system: RL; assay: Cytotoxicity against human RL cells assessed as maximum inhibition of cell viability upto 198 uM incubated for 72 hrs by MTS assay relative to control; type: functional; conditions: up to 198 µM; how it was run: as §2
[32] = test system: K562; assay: Cytotoxicity against human K562 cells assessed as inhibition of cell viability incubated for 72 hrs by MTS assay; type: functional, cell-based; conditions: K562, 72 h; how it was run: as §1
[33] = test system: MDA-MB-231; assay: Cytotoxicity against human MDA-MB-231 cells assessed as maximum inhibition of cell viability upto 198 uM incubated for 72 hrs by MTS assay relative to control; type: functional; conditions: up to 198 µM; how it was run: as §2
[34] = test system: KG-1; assay: Cytotoxicity against human KG-1 cells assessed as maximum inhibition of cell viability upto 198 uM incubated for 72 hrs by MTS assay relative to control; type: functional; conditions: up to 198 µM; how it was run: as §2
[35] = test system: MOLT-4; assay: Cytotoxicity against human MOLT-4 cells assessed as maximum inhibition of cell viability upto 198 uM incubated for 72 hrs by MTS assay relative to control; type: functional; conditions: up to 198 µM; how it was run: as §2
[36] = test system: KG-1; assay: Cytotoxicity against human KG-1 cells assessed as inhibition of cell viability incubated for 72 hrs by MTS assay; type: functional, cell-based; conditions: KG-1, 72 h; how it was run: as §1
[37] = test system: CAKI-2; assay: Cytotoxicity against human CAKI-2 cells assessed as inhibition of cell viability incubated for 72 hrs by MTS assay; type: functional, cell-based; conditions: CAKI-2, 72 h; how it was run: as §1
[38] = test system: HL-60; assay: Cytotoxicity against human HL-60 cells assessed as maximum inhibition of cell viability upto 198 uM incubated for 72 hrs by MTS assay relative to control; type: functional; conditions: up to 198 µM; how it was run: as §2
[39] = test system: A498; assay: Cytotoxicity against human A498 cells assessed as maximum inhibition of cell viability upto 198 uM incubated for 72 hrs by MTS assay relative to control; type: functional; conditions: up to 198 µM; how it was run: as §2
[40] = test system: RL; assay: Cytotoxicity against human RL cells assessed as inhibition of cell viability incubated for 72 hrs by MTS assay; type: functional, cell-based; how it was run: as §1
[41] = Cytotoxicity against human T24/83 cells assessed as maximum inhibition of cell viability upto 198 uM incubated for 72 hrs by MTS assay relative to control; type: functional; conditions: up to 198 µM; how it was run: as §2
[42] = Cytotoxicity against human T24/83 cells assessed as inhibition of cell viability incubated for 72 hrs by MTS assay; type: functional, cell-based; conditions: T24/83, 72 h; how it was run: as §1
[43] = Cytotoxicity against human ACHN-luc2 cells assessed as maximum inhibition of cell viability upto 198 uM incubated for 72 hrs by MTS assay relative to control; type: functional; conditions: up to 198 µM; how it was run: as §2
[44] = test system: MCF7; assay: Cytotoxicity against human MCF7 cells assessed as maximum inhibition of cell viability upto 198 uM incubated for 72 hrs by MTS assay relative to control; type: functional; conditions: up to 198 µM; how it was run: as §2
[45] = test system: MOLT-4; assay: Cytotoxicity against human MOLT-4 cells assessed as inhibition of cell viability incubated for 72 hrs by MTS assay; type: functional, cell-based; conditions: MOLT-4, 72 h; how it was run: as §1

For `C[C@H](NP(=S)(OC[C@H]1O[C@@H](n2cc(F)c(=O)[nH]c2=O)C[C@@H]1O)Oc1cccc2ccccc12)C(=O)OCc1ccccc1` (stereo partly drawn), the IC50 [1] was 25.5 µM, the IC50 [2] was 2.49 µM and the IC50 [3] was 2.81 µM. It also gave an Imax [4] of 100%, an IC50 [5] of 2.69 µM and an IC50 [6] of 21.5 µM. For the same molecule, the Imax [7] was 97%, the Imax [8] was 100% and the Imax [9] was 100%. The IC50 [10] was 6.63 µM, the IC50 [11] was 100 µM and the Imax [12] was 100%. For the same molecule, the Imax [13] was 100%, the IC50 [14] was 4 µM and the Imax [15] was 97%. For the same molecule, the Imax [16] was 100%, the Drug metabolism [17] was “Metabolite_Detected” and the Imax [18] was 100%. It also gave an IC50 [19] of 2.49 µM.
Molecule `C[C@H](NP(=O)(OC[C@@H]1C[C@@H](O)[C@H](n2cnc3c(N)ncnc32)O1)Oc1ccccc1)C(=O)OCc1ccccc1` (stereo partly drawn) [FOSDESDENOSINE SIPALABENAMIDE] has an IC50 [1] of 25.2 µM, an Imax [20] of 100% and an IC50 [21] of 47.5 µM. The IC50 [3] was 9.47 µM, the Imax [22] was 83% and the IC50 [23] was 112 µM. For the same molecule, the Imax [4] was 95%, the IC50 [5] was 7.41 µM and the IC50 [24] was 3.69 µM. For the same molecule, the Imax [25] was 78%, the IC50 [26] was 51.2 µM and the Imax [27] was 74%. The IC50 [28] was 19.4 µM, the IC50 [29] was 38.4 µM and the IC50 [30] was 58.1 µM. For the same molecule, the Imax [31] was 94%, the IC50 [32] was 10.3 µM and the Imax [33] was 79%. For the same molecule, the Imax [34] was 92%, the Imax [35] was 96% and the Imax [8] was 87%. For the same molecule, the IC50 [36] was 23.5 µM, the IC50 [37] was 102 µM and the Imax [38] was 101%. For the same molecule, the Imax [12] was 80%, the Imax [39] was 82% and the IC50 [40] was 34.6 µM. For the same molecule, the Imax [41] was 92%, the IC50 [42] was 31.4 µM and the Imax [43] was 62%. The IC50 [14] was 27.8 µM, the Imax [44] was 90% and the IC50 [45] was 4.67 µM. For the same molecule, the Imax [18] was 96%.
